According to ChEMBL document CHEMBL1125341, “Delta opioid antagonist activity and binding studies of regioisomeric isothiocyanate derivatives of naltrindole: evidence for delta receptor subtypes” (J Med Chem, 1992):

Key:
Mus musculus [1] = test: Compound was tested for antagonistic activity of opioid agonist induced antinociception by using U-50,488H as agonist, administered sc in mice; type: functional
Method in brief: (§1)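 Mice received isothiocyanate 10 nmol icv 24 h before testing. Agonist ED50 was then found in the abdominal stretch assay: DPDPE and DSLET given icv, morphine and U50488 given sc. Result is the ED50 ratio, treated over untreated control mice, with significance testing.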

Cavia porcellus = species: Cavia porcellus; test: compound was evaluated for agonist activity in smooth muscle preparation of guinea pig ileum (GPI) at 1 uM concentration; type: functional; details: Muscle tissue
Method in brief: (§2)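 Ligand at 1 µM tested directly on guinea pig ileum longitudinal muscle or mouse vas deferens; percent inhibition of the preparation recorded. Mean ± SEM of 3 experiments.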

Mus musculus [2] = test: Compound was tested for antagonistic activity of opioid agonist induced antinociception by using DPDPE as agonist, administered icv in mice; type: functional; method in brief: as §1
[3] = target: T1, Delta-type opioid receptor (Rattus norvegicus, UniProt P33533); test: Compound was evaluated for its effect towards [3H]DSLET binding to Opioid receptor delta 2 at 0.25 nM concentration
T1 sequence (P33533 whole entry): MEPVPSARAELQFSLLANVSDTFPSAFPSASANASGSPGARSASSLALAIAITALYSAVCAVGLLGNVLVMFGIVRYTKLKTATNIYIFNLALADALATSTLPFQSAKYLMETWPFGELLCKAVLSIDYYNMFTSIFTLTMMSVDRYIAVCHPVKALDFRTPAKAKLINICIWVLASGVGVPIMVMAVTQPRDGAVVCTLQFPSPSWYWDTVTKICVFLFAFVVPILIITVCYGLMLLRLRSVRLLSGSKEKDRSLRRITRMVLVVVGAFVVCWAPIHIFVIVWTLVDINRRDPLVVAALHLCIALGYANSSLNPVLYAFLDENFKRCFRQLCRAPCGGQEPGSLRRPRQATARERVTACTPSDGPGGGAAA

Mu-type opioid receptor [4] = target: Mu-type opioid receptor (UniProt P35372); test: Post wash IC50 ratio obtained by dividing the IC50 of the morphine in presence of the antagonist by the IC50 of the agonist alone in the same tissue preparation against opioid receptor mu in guinea pig ileum; type: functional, tissue-based
Chain of Mu-type opioid receptor (P35372 whole entry): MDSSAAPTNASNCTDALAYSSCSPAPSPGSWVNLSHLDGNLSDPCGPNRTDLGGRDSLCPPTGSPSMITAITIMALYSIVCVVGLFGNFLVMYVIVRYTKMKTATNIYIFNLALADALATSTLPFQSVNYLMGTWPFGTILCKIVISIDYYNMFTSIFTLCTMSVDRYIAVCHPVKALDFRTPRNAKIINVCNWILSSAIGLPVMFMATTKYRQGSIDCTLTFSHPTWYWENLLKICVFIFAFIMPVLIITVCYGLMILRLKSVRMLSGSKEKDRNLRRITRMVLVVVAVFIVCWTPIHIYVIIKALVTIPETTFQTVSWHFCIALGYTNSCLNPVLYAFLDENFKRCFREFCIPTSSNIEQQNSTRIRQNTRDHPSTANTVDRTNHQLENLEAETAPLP
Method in brief: (§3)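 Guinea pig ileum longitudinal muscle (morphine, ethylketazocine) or mouse vas deferens (DADLE). Tissue was exposed to antagonist at 100 nM, or 1 nM for one isomer, for 30 min before agonist concentration-response. Prewash ratio is agonist IC50 with antagonist over IC50 alone in the same tissue. Where the shift was significant, tissue was washed extensively and IC50 redetermined; postwash ratio is over control IC50. Mean ± SEM.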

[5] = Prewash IC50 ratio obtained by dividing the IC50 of the DADLE in presence of the antagonist by the IC50 of the agonist alone in the same tissue preparation against delta receptor in mouse vas deferens; type: functional; method in brief: as §3
Mus musculus [6] = species: Mus musculus; test: compound was evaluated for agonist activity in smooth muscle preparation of mouse vas deferens (MVD) at 1 uM concentration; type: functional; details: Muscle tissue; method in brief: as §2
[7] = target: T1, Delta-type opioid receptor; test: Compound was evaluated for its effect towards [3H]DPDPE binding to Opioid receptor delta 1 at 0.25 nM concentration expressed as dissociation constant
[8] = Post wash IC50 ratio obtained by dividing the IC50 of the DADLE in presence of the antagonist by the IC50 of the agonist alone in the same tissue preparation against delta receptor in mouse vas deferens; type: functional; method in brief: as §3
Mus musculus [9] = test: Compound was tested for antagonistic activity of opioid agonist induced antinociception by using DSLET as agonist, administered icv in mice; type: functional; method in brief: as §1
Mus musculus [10] = test: Compound was tested for antagonistic activity of opioid agonist induced antinociception by using morphine as agonist, administered sc in mice; type: functional; method in brief: as §1
Mu-type opioid receptor [11] = target: Mu-type opioid receptor (UniProt P35372); test: Prewash IC50 ratio obtained by dividing the IC50 of the morphine in presence of the antagonist by the IC50 of the agonist alone in the same tissue preparation against opioid receptor mu in guinea pig ileum; type: functional, tissue-based; method in brief: as §3
[12] = target: Delta-type opioid receptor (Rattus norvegicus) (UniProt P33533); test: Compound was evaluated for its effect on the [3H]DSLET binding towards Opioid receptor delta 2 at 0.25 nM concentration; activity expressed as Bmax
Chain of Delta-type opioid receptor (Rattus norvegicus) (P33533 whole entry): as the sequence (P33533 whole entry) above

[13] = target: Delta-type opioid receptor (Rattus norvegicus) (UniProt P33533); test: Compound was evaluated for its effect on the [3H]DSLET binding towards Opioid receptor delta 2 at 4 nM concentration; activity expressed as Bmax
[14] = target: Delta-type opioid receptor (Rattus norvegicus) (UniProt P33533); test: Compound was evaluated for its effect towards […] binding to Opioid receptor delta 1 at 0.25 nM concentration activity expressed as Bmax
[15] = target: Kappa-type opioid receptor (UniProt P41145); test: Prewash IC50 ratio obtained by dividing the IC50 of the ethylketazocine in presence of the antagonist by the IC50 of the agonist alone in the same tissue preparation against opioid receptor kappa in guinea pig ileum; type: functional, tissue-based; method in brief: as §3
Chain of Kappa-type opioid receptor (P41145 whole entry): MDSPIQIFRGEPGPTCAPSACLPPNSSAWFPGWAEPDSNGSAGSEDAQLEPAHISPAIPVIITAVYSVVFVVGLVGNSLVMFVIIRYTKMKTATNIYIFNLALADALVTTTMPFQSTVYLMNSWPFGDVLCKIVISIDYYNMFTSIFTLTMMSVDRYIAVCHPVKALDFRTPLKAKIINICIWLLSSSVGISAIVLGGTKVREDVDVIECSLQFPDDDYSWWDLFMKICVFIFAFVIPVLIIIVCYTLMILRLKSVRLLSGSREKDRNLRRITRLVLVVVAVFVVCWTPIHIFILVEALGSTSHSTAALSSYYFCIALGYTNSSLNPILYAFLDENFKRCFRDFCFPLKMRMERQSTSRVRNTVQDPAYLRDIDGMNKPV

Oc1ccc2c3c1OC1c4[nH]c5c(N=C=S)cccc5c4CC4(O)C(C2)N(CC2CC2)CCC314 (stereo unspecified)
ED50 ratio (Mus musculus [1]): 0.8 | inhibition at 1 µM (Cavia porcellus): 5.9% | ED50 ratio (Mus musculus [2]): 3.7 | Kd [3]: 15.7 nM | Ratio (Mu-type opioid receptor [4]): 53 | Ratio [5]: 7.99 | inhibition at 1 µM (Mus musculus [6]): 31.8% | Kd [7]: 2.3 nM | Ratio [8]: 16.1 | ED50 ratio (Mus musculus [9]): 3 | ED50 ratio (Mus musculus [10]): 2 | Ratio (Mu-type opioid receptor [11]): 15 | Bmax (fM (mg of protein)-1) [12]: 208 | Bmax (fM (mg of protein)-1) [13]: 361 | Bmax (fM (mg of protein)-1) [14]: 5.6 | Ratio [15]: 0.81

Oc1ccc2c3c1OC1c4[nH]c5cc(N=C=S)ccc5c4CC4(O)C(C2)N(CC2CC2)CCC314 (stereo unspecified)
ED50 ratio (Mus musculus [1]): 0.9 | inhibition at 1 µM (Cavia porcellus): 12.4% | ED50 ratio (Mus musculus [2]): 9.2 | Ratio [5]: 155 | inhibition at 1 µM (Mus musculus [6]): 0% | Ratio [8]: 185 | ED50 ratio (Mus musculus [9]): 6.8 | ED50 ratio (Mus musculus [10]): 1.4 | Ratio (Mu-type opioid receptor [11]): 1.44 | Ratio [15]: 1.04

Oc1ccc2c3c1OC1c4[nH]c5ccc(N=C=S)cc5c4CC4(O)C(C2)N(CC2CC2)CCC314 (stereo unspecified)
ED50 ratio (Mus musculus [1]): 3.2 | inhibition at 1 µM (Cavia porcellus): -2.4% | ED50 ratio (Mus musculus [2]): 0.6 | Ratio [5]: 6.68 | inhibition at 1 µM (Mus musculus [6]): 18.8% | Ratio [8]: 7.71 | ED50 ratio (Mus musculus [9]): 52.1 | ED50 ratio (Mus musculus [10]): 1.3 | Ratio (Mu-type opioid receptor [11]): 0.9 | Ratio [15]: 0.93

Oc1ccc2c3c1OC1c4[nH]c5cccc(N=C=S)c5c4CC4(O)C(C2)N(CC2CC2)CCC314 (stereo unspecified)
ED50 ratio (Mus musculus [1]): 1.6 | inhibition at 1 µM (Cavia porcellus): 1% | ED50 ratio (Mus musculus [2]): 2.6 | Ratio [5]: 4.59 | inhibition at 1 µM (Mus musculus [6]): 24.4% | Ratio [8]: 3.71 | ED50 ratio (Mus musculus [9]): 1.6 | ED50 ratio (Mus musculus [10]): 1.2 | Ratio (Mu-type opioid receptor [11]): 0.77 | Ratio [15]: 0.51
